Data as given in PMC9476207 (ACS Omega, 2022).

Tests used:
OVCAR-8 = test: NCI-60 single-dose antiproliferative screen; type: cell-based; conditions: Homo sapiens, OVCAR-8, 48 h, read-out: growth percent
Summary of the method: (§1)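 NCI-60 protocol. Lines were grown in RPMI 1640 with 5% FBS and 2 mM L-glutamine, plated and incubated 24 h at 37 °C; time-zero plates were TCA-fixed. The test compound was dissolved in DMSO, diluted in medium with 50 μg/mL gentamicin and given once at a final 10^-5 M (DMSO control) for 48 h. Cells were fixed with cold TCA (1 h, 4 °C) and stained with 0.4% SRB in 1% acetic acid for 10 min. Dye was dissolved in 10 mM Trizma base and read at 515 nm. Growth percent was calculated from time-zero, test and control ODs.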

CCRF-CEM = test: NCI-60 single-dose antiproliferative screen; type: cell-based; conditions: Homo sapiens, 48 h, read-out: growth percent
Summary of the method: as §1

SNB-75 = test: NCI-60 single-dose antiproliferative screen; type: cell-based; conditions: Homo sapiens, SNB-75, 48 h, read-out: growth percent
Summary of the method: (§2)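 Cells grown in RPMI 1640 with 5% FBS and 2 mM L-glutamine, plated and held 24 h at 37 °C; time-zero plates TCA-fixed. DMSO stocks were diluted in gentamicin-containing medium to a final 10^-5 M, with a DMSO-only control. Exposure 48 h, 5% CO2. Adherent cells TCA-fixed 1 h at 4 °C, stained with 0.4% SRB, solubilised in 10 mM Trizma base, read at 515 nm. Growth percent derived from ODtzero, ODtest and ODctrl.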

COLO205 = test: NCI-60 single-dose antiproliferative screen; type: cell-based; conditions: Homo sapiens, COLO 205, 48 h, read-out: growth percent
Summary of the method: as §1

NCI-H23 = test: NCI-60 single-dose antiproliferative screen; type: cell-based; conditions: Homo sapiens, NCI-H23, 48 h, read-out: growth percent
Summary of the method: as §1

BT-549 = test: NCI-60 single-dose antiproliferative screen; type: cell-based; conditions: Homo sapiens, BT-549, 48 h, read-out: growth percent
Summary of the method: as §1

IGROV1 = test: NCI-60 single-dose antiproliferative screen; type: cell-based; conditions: Homo sapiens, IGROV-1, 48 h, read-out: growth percent
Summary of the method: as §1

SNB-19 = test: NCI-60 single-dose antiproliferative screen; type: cell-based; conditions: Homo sapiens, SNB-19, 48 h, read-out: growth percent
Summary of the method: as §2

NCI-H226 = test: NCI-60 single-dose antiproliferative screen; type: cell-based; conditions: Homo sapiens, NCI-H226, 48 h, read-out: growth percent
Summary of the method: as §1

TK-10 = test: NCI-60 single-dose antiproliferative screen; type: cell-based; conditions: Homo sapiens, TK-10, 48 h, read-out: growth percent
Summary of the method: as §2

SF-539 = test: NCI-60 single-dose antiproliferative screen; type: cell-based; conditions: Homo sapiens, SF-539, 48 h, read-out: growth percent
Summary of the method: as §2

DU-145 = test: NCI-60 single-dose antiproliferative screen; type: cell-based; conditions: Homo sapiens, DU-145, 48 h, read-out: growth percent
Summary of the method: as §1

UACC-257 = test: NCI-60 single-dose antiproliferative screen; type: cell-based; conditions: Homo sapiens, UACC-257, 48 h, read-out: growth percent
Summary of the method: as §2

ACHN = test: NCI-60 single-dose antiproliferative screen; type: cell-based; conditions: Homo sapiens, 48 h, read-out: growth percent
Summary of the method: as §1

T-47D = test: NCI-60 single-dose antiproliferative screen; type: cell-based; conditions: Homo sapiens, T47D, 48 h, read-out: growth percent
Summary of the method: as §2

EKVX = test: NCI-60 single-dose antiproliferative screen; type: cell-based; conditions: Homo sapiens, 48 h, read-out: growth percent
Summary of the method: as §1

M14 = test: NCI-60 single-dose antiproliferative screen; type: cell-based; conditions: Homo sapiens, M14, 48 h, read-out: growth percent
Summary of the method: as §1

786-0 = test: NCI-60 single-dose antiproliferative screen; type: cell-based; conditions: Homo sapiens, 786-0, 48 h, read-out: growth percent
Summary of the method: as §1

MCF-7 = test: NCI-60 single-dose antiproliferative screen; type: cell-based; conditions: Homo sapiens, MCF7, 48 h, read-out: growth percent
Summary of the method: as §1

HT29 = test: NCI-60 single-dose antiproliferative screen; type: cell-based; conditions: Homo sapiens, HT-29, 48 h, read-out: growth percent
Summary of the method: as §1

A498 = test: NCI-60 single-dose antiproliferative screen; type: cell-based; conditions: Homo sapiens, A498, 48 h, read-out: growth percent
Summary of the method: as §1

HL-60(TB) = test: NCI-60 single-dose antiproliferative screen; type: cell-based; conditions: Homo sapiens, HL-60, 48 h, read-out: growth percent
NCI-H460 cells [1] = test: Colony-forming ability; type: cell-based, human
NCI-H460 cells [2] = test: Wound healing assay; type: cell-based, human

Row | SMILES | activity at 10 µM (OVCAR-8) | activity at 10 µM (CCRF-CEM) | activity at 10 µM (SNB-75) | activity at 10 µM (COLO205) | activity at 10 µM (NCI-H23) | activity at 10 µM (BT-549) | activity at 10 µM (IGROV1) | activity at 10 µM (SNB-19) | activity at 10 µM (NCI-H226) | activity at 10 µM (TK-10) | activity at 10 µM (SF-539) | activity at 10 µM (DU-145) | activity at 10 µM (UACC-257) | activity at 10 µM (ACHN) | activity at 10 µM (T-47D) | activity at 10 µM (EKVX) | activity at 10 µM (M14) | activity at 10 µM (786-0) | activity at 10 µM (MCF-7) | activity at 10 µM (HT29) | further results
1 | COc1cc(CNC(=O)CCCC/C=C/C(C)C)ccc1OCc1cn(-c2ccccc2Cl)nn1 [14c, (E)-N-(4-((1-(2-Chlorophenyl)-1H-1,2,3-triazol-4-yl)methoxy)-3-methoxybenzyl)-8-methylnon-6-enamide] | 89.6% | 87.9% | 87.3% | 106% | 93.6% | 90.8% | 98.8% | 89.7% | 81.8% | 94.6% | 104% | 99.2% | 87.9% | 74.1% | 74.3% | 82.1% | 92.6% | 93.8% | 97.2% | 98.2% | –
2 | COc1cc(CNC(=O)C[C@H](C)CCC=C(C)C)ccc1OCc1cn(-c2ccc(Cl)cc2)nn1 [18b, (R)-N-(4-((1-(4-Chlorophenyl)-1H-1,2,3-triazol-4-yl)methoxy)-3-methoxybenzyl)-3,7-dimethyloct-6-enamide] | 49.1% | 92.9% | 41.6% | 91.1% | 64.9% | 87.4% | 80.2% | 78.6% | 63.8% | 95.6% | 67.7% | 82.8% | 85.5% | 44.8% | 52.5% | 75.3% | 90.8% | 84.3% | 51.6% | 79.6% | activity at 10 µM (A498): 98.9%; activity at 10 µM (HL-60(TB)): 87.8%
3 | COc1cc(CNC(=O)CCCC/C=C/C(C)C)ccc1OCc1cn(-c2ccc(C#N)cc2)nn1 [14j, (E)-N-(4-((1-(4-Cyanophenyl)-1H-1,2,3-triazol-4-yl)methoxy)-3-methoxybenzyl)-8-methylnon-6-enamide] | 63.3% | 86.2% | 94.2% | 117% | 72.1% | 91.2% | 100% | 81.9% | 100% | 91.8% | 94.5% | 44.4% | 94.3% | – | 76.8% | 90.8% | 95.3% | 91.7% | 103% | 95.6% | colony-forming ability (NCI-H460 cells [1]): inhibited the colony-forming ability; migration capacity (wound healing) (NCI-H460 cells [2]): moderate wound healing
4 | COc1cc(CNC(=O)CCCC/C=C/C(C)C)ccc1OCc1cn(-c2ccc(C)cc2)nn1 [14n, (E)-N-(3-Methoxy-4-((1-(p-tolyl)-1H-1,2,3-triazol-4-yl)methoxy)benzyl)-8-methylnon-6-enamide] | 76.5% | 87.3% | 99.5% | 115% | 87.9% | 105% | 98.5% | 77.9% | 75.8% | 101% | 100% | 97% | 88.2% | 72% | 77.4% | 84.8% | 93.3% | 99.6% | 96.3% | 100% | –
